Here are results for 22 molecules from ChEMBL document CHEMBL4184244, “Synthesis, kinetics and inhibition of Escherichia coli Heptosyltransferase I by monosaccharide analogues of Lipid A” (Bioorg Med Chem Lett, 2018).

Series [1] has as its target T1, Lipopolysaccharide heptosyltransferase 1 (Escherichia coli (strain K12)) (UniProt P24173).
T1 sequence (whole entry): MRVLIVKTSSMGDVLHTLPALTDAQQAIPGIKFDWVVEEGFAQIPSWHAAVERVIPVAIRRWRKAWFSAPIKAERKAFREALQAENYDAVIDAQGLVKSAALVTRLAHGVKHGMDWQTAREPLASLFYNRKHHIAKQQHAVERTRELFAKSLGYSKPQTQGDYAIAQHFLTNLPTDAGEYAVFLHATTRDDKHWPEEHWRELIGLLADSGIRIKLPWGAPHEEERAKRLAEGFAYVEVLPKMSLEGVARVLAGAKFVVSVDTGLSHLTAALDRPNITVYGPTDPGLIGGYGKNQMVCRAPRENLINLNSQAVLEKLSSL
Nature of the series: Substrate activity at Escherichia coli Heptosyltransferase I assessed as ADP release at 100 uM using phospho(enol)pyruvate and NADH by pyruvate kinase and LDH based ADP/NADH coupling assay. The method in brief: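 Screening for acceptor-substrate (nucleophile) use by HepI. Each compound replaces the normal Kdo2-Lipid A-type acceptor. ADP-heptose is the heptose donor. Free glucose and galactose and their α- and β-methyl glycosides were screened the same way before the synthesized compounds.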

Series [2] deals with T1, Lipopolysaccharide heptosyltransferase 1 (Escherichia coli (strain K12)). Briefly: Inhibition of Escherichia coli Heptosyltransferase I assessed as reduction in ADP release at 1 mM using ODLA and ADP-heptose substrates in presence of phospho(enol)pyruvate and NADH by pyruvate kinase and LDH based ADP/NADH coupling assay.
Series [3] addresses T2, Lipopolysaccharide heptosyltransferase 1 (Escherichia coli (strain K12), UniProt P24173).
T2 sequence (P24173 whole entry): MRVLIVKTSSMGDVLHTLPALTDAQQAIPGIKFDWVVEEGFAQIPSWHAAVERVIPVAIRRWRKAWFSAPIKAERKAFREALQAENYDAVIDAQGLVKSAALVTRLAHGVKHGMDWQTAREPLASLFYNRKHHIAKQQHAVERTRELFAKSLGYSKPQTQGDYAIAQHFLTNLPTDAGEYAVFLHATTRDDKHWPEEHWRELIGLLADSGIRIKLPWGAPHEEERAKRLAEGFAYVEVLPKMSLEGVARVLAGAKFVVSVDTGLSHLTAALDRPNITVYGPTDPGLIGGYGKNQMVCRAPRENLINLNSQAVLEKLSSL
Nature of the series: Inhibition of Escherichia coli Heptosyltransferase I assessed as reduction in ADP release using ODLA and ADP-heptose substrates in presence of phospho(enol)pyruvate and NADH by pyruvate kinase and LDH based ADP/NADH coupling assay.

Compound in series [4]: CCCC/C=C/CO[C@@H]1O[C@H](CO)[C@@H](O)[C@H](O)[C@H]1O
Briefly: Noncompetitive mixed type inhibition of Escherichia coli Heptosyltransferase I assessed as reduction in ADP release by measuring ADP-heptose Km at 1000 uM using ODLA and ADP-heptose substrates in presence of phospho(enol)pyruvate and NADH by pyruvate kinase and LDH dependent ADP/NADH coupling assay based Lineweaver-Burk plot.

Compound in series [5]: CCCC/C=C/CO[C@@H]1O[C@H](CO)[C@@H](O)[C@H](O)[C@H]1O
Briefly: Noncompetitive mixed type inhibition of Escherichia coli Heptosyltransferase I assessed as reduction in ADP release by measuring ADP-heptose Km at 100 uM using ODLA and ADP-heptose substrates in presence of phospho(enol)pyruvate and NADH by pyruvate kinase and LDH dependent ADP/NADH coupling assay based Lineweaver-Burk plot.

Compound in series [6]: CCCC/C=C/CO[C@@H]1O[C@H](CO)[C@@H](O)[C@H](O)[C@H]1O
Briefly: Noncompetitive mixed type inhibition of Escherichia coli Heptosyltransferase I assessed as reduction in ADP release by measuring ADP-heptose Km at 10 uM using ODLA and ADP-heptose substrates in presence of phospho(enol)pyruvate and NADH by pyruvate kinase and LDH dependent ADP/NADH coupling assay based Lineweaver-Burk plot.

Compound in series [7]: CCCC/C=C/CO[C@@H]1O[C@H](CO)[C@@H](O)[C@H](O)[C@H]1O
Nature of the series: Noncompetitive mixed type inhibition of Escherichia coli Heptosyltransferase I assessed as reduction in ADP release by measuring ADP-heptose Kcat at 1000 uM using ODLA and ADP-heptose substrates in presence of phospho(enol)pyruvate and NADH by pyruvate kinase and LDH dependent ADP/NADH coupling assay based Lineweaver-Burk plot.

Compound in series [8]: CCCC/C=C/CO[C@@H]1O[C@H](CO)[C@@H](O)[C@H](O)[C@H]1O
Nature of the series: Noncompetitive mixed type inhibition of Escherichia coli Heptosyltransferase I assessed as reduction in ADP release by measuring ADP-heptose Kcat at 100 uM using ODLA and ADP-heptose substrates in presence of phospho(enol)pyruvate and NADH by pyruvate kinase and LDH dependent ADP/NADH coupling assay based Lineweaver-Burk plot.

Compound in series [9]: CCCC/C=C/CO[C@@H]1O[C@H](CO)[C@@H](O)[C@H](O)[C@H]1O
Briefly: Noncompetitive mixed type inhibition of Escherichia coli Heptosyltransferase I assessed as reduction in ADP release by measuring ADP-heptose Kcat at 10 uM using ODLA and ADP-heptose substrates in presence of phospho(enol)pyruvate and NADH by pyruvate kinase and LDH dependent ADP/NADH coupling assay based Lineweaver-Burk plot.

Compound in series [10]: CCCC/C=C/CO[C@@H]1O[C@H](CO)[C@@H](O)[C@H](O)[C@H]1O
Briefly: Noncompetitive inhibition of Escherichia coli Heptosyltransferase I assessed as reduction in ADP release by measuring ODLA Km at 1000 uM using ODLA and ADP-heptose substrates in presence of phospho(enol)pyruvate and NADH by pyruvate kinase and LDH dependent ADP/NADH coupling assay based Lineweaver-Burk plot.

Compound in series [11]: CCCC/C=C/CO[C@@H]1O[C@H](CO)[C@@H](O)[C@H](O)[C@H]1O
Briefly: Noncompetitive inhibition of Escherichia coli Heptosyltransferase I assessed as reduction in ADP release by measuring ODLA Km at 100 uM using ODLA and ADP-heptose substrates in presence of phospho(enol)pyruvate and NADH by pyruvate kinase and LDH dependent ADP/NADH coupling assay based Lineweaver-Burk plot.

Compound in series [12]: CCCC/C=C/CO[C@@H]1O[C@H](CO)[C@@H](O)[C@H](O)[C@H]1O
Nature of the series: Noncompetitive inhibition of Escherichia coli Heptosyltransferase I assessed as reduction in ADP release by measuring ODLA Km at 10 uM using ODLA and ADP-heptose substrates in presence of phospho(enol)pyruvate and NADH by pyruvate kinase and LDH dependent ADP/NADH coupling assay based Lineweaver-Burk plot.

Compound in series [13]: CCCC/C=C/CO[C@@H]1O[C@H](CO)[C@@H](O)[C@H](O)[C@H]1O
Nature of the series: Noncompetitive inhibition of Escherichia coli Heptosyltransferase I assessed as reduction in ADP release by measuring ODLA Kcat at 1000 uM using ODLA and ADP-heptose substrates in presence of phospho(enol)pyruvate and NADH by pyruvate kinase and LDH dependent ADP/NADH coupling assay based Lineweaver-Burk plot.

Compound in series [14]: CCCC/C=C/CO[C@@H]1O[C@H](CO)[C@@H](O)[C@H](O)[C@H]1O
Briefly: Noncompetitive inhibition of Escherichia coli Heptosyltransferase I assessed as reduction in ADP release by measuring ODLA Kcat at 100 uM using ODLA and ADP-heptose substrates in presence of phospho(enol)pyruvate and NADH by pyruvate kinase and LDH dependent ADP/NADH coupling assay based Lineweaver-Burk plot.

Compound in series [15]: CCCC/C=C/CO[C@@H]1O[C@H](CO)[C@@H](O)[C@H](O)[C@H]1O
Nature of the series: Noncompetitive inhibition of Escherichia coli Heptosyltransferase I assessed as reduction in ADP release by measuring ODLA Kcat at 10 uM using ODLA and ADP-heptose substrates in presence of phospho(enol)pyruvate and NADH by pyruvate kinase and LDH dependent ADP/NADH coupling assay based Lineweaver-Burk plot.

In general, inhibition refers to the share of the control response that was lost under treatment. In general, Ki refers to the equilibrium dissociation constant of an inhibitor or competing ligand from its target. By Km is commonly meant the substrate concentration at which the rate is half of its maximum. Usually kcat stands for the maximal rate divided by the concentration of active sites.

The source made the active and inactive calls. No cut-off for these calls is given here.

As to `CCCCCCCCO[C@@H]1O[C@H](CO)[C@@H](O)[C@H](O)[C@H]1O`, the result in series [1] was inactive. In addition, in series [2], the inhibition came out at 8.3%.
`CO[C@H]1O[C@H](CO)[C@@H](O)[C@H](O)[C@H]1O`: the result in [1] was inactive. In series [2], the inhibition was 27.8%. The Ki in series [3] worked out at 370 µM.
The corresponding values for `CO[C@@H]1O[C@H](CO)[C@@H](O)[C@H](O)[C@H]1O` are “inactive”, 19.5% and 680 µM.
Take `CCCCCC/C=C/CO[C@H]1O[C@H](CO)[C@@H](O)[C@H](O)[C@H]1O`: the result in series [1] was inactive. Also, the inhibition in [2] was found to be 16.7%.
`O=C[C@H](O)[C@@H](O)[C@@H](O)[C@H](O)CO` [GALACTOSE]: the outcome in [1] was inactive. The inhibition in [2] was determined as 28.5%. Further, the Ki in series [3] was determined as 500 µM.
In the same order, the values of `C=CCO[C@@H]1O[C@H](CO)[C@@H](O)[C@H](O)[C@H]1O` are “inactive”, 19.6% and 650 µM.
Turning to `C=CCO[C@@H]1O[C@H](CO)[C@H](O)[C@H](O)[C@H]1O`, in series [1], the outcome was inactive. Besides, the inhibition in series [2] was determined as 10%.
Consider `CCCC/C=C/CO[C@@H]1O[C@H](CO)[C@@H](O)[C@H](O)[C@H]1O`, for which the outcome in [1] was inactive. For the same molecule, the inhibition in [2] is 29.7%. In series [3], the Ki was found to be 340 µM.
On to `CO[C@@H]1O[C@H](CO)[C@H](O)[C@H](O)[C@H]1O`, for which the result in [1] was inactive. Also, in series [2], the inhibition came to 7%.
`CCCC/C=C/CO[C@@H]1O[C@H](CO)[C@H](O)[C@H](O)[C@H]1O`: in series [1], the result was inactive. In addition, in series [2], the inhibition amounted to 22.6%. Further, in series [3], the Ki turned out to be 570 µM.
With `CCCCCC/C=C/CO[C@@H]1O[C@H](CO)[C@@H](O)[C@H](O)[C@H]1O`, the outcome in [1] was inactive. Further, the inhibition in series [2] worked out at 4.2%.
As to `CCCCCC/C=C/CO[C@@H]1O[C@H](CO)[C@H](O)[C@H](O)[C@H]1O`, in series [1], the result was inactive. Further, in series [2], the inhibition was determined as 6.3%.
Regarding `CCCCCCCC/C=C/CO[C@@H]1O[C@H](CO)[C@@H](O)[C@H](O)[C@H]1O`, in series [1], the outcome was inactive. The inhibition in series [2] worked out at 23.4%. Besides, the Ki in series [3] amounted to 520 µM.
Take `CCCCC/C=C/CO[C@@H]1O[C@H](CO)[C@@H](O)[C@H](O)[C@H]1O`: in series [1], the outcome was inactive. Moreover, the inhibition in series [2] amounted to 11.9%.
In the same order, the values of `CCCCCC/C=C/CO[C@H]1O[C@H](CO)[C@H](O)[C@H](O)[C@H]1O` are “inactive” and 8.8%.
In the same order, the values of `CCCCC/C=C/CO[C@@H]1O[C@H](CO)[C@H](O)[C@H](O)[C@H]1O` are “inactive” and 7.8%.
Regarding `OC[C@H]1OC(O)[C@H](O)[C@@H](O)[C@@H]1O` (stereo partly specified) [DEXTROSE], the result in [1] was inactive. Also, the Ki in [3] is 280 µM.
With `CCCCCCCC/C=C/CO[C@@H]1O[C@H](CO)[C@H](O)[C@H](O)[C@H]1O`, the outcome in series [1] was inactive. The inhibition in [2] is 5%.
In the same order, the values of `CCCCCCCC/C=C/CO[C@H]1O[C@H](CO)[C@H](O)[C@H](O)[C@H]1O` are “inactive” and “inactive”.
For `CO[C@H]1O[C@H](CO)[C@H](O)[C@H](O)[C@H]1O`, the outcome in series [1] was inactive. The inhibition in series [2] is 8.8%.
In the same order, the values of `CCCCCCCC/C=C/CO[C@H]1O[C@H](CO)[C@@H](O)[C@H](O)[C@H]1O` are “inactive” and “inactive”.

B1: Lipopolysaccharide heptosyltransferase 1 (Escherichia coli (strain K12)), P24173 (protein)
chain: MRVLIVKTSSMGDVLHTLPALTDAQQAIPGIKFDWVVEEGFAQIPSWHAAVERVIPVAIRRWRKAWFSAPIKAERKAFREALQAENYDAVIDAQGLVKSAALVTRLAHGVKHGMDWQTAREPLASLFYNRKHHIAKQQHAVERTRELFAKSLGYSKPQTQGDYAIAQHFLTNLPTDAGEYAVFLHATTRDDKHWPEEHWRELIGLLADSGIRIKLPWGAPHEEERAKRLAEGFAYVEVLPKMSLEGVARVLAGAKFVVSVDTGLSHLTAALDRPNITVYGPTDPGLIGGYGKNQMVCRAPRENLINLNSQAVLEKLSSL
As for B1, the Michaelis constant (Km) in series [4] is 38 µM; in [5], 135 µM; in series [6] it was 277 µM; in [10], 65 µM; in series [11] it was 108 µM; in series [12], 114 µM. Also, the kcat amounted to 0.76 s⁻¹ in series [7]; 1.6 s⁻¹ in [8]; 2.8 s⁻¹ in [9]; 0.9 s⁻¹ in series [13]; 1.3 s⁻¹ in series [14]; 1.4 s⁻¹ in [15].
